ChEMBL document CHEMBL4219143, “Synthesis, structure-activity relationships and preliminary mechanism study of N-benzylideneaniline derivatives as potential TLR2 inhibitors” (Bioorg Med Chem, 2018)
Activity calls are given as the source filed them. No cut-off for these calls is given here.

How the values were obtained:
[1] = biological target: Toll-like receptor 2 (Homo sapiens) (UniProt O60603); experiment: Antagonist activity at human TLR2 expressed in HEK-blue cells assessed as inhibition of Pam3CSK4-induced NF-kappaB activation-mediated SEAP production at 50 uM after 24 hrs by Quanti-blue-based assay; assay type: cell-based
Sequence of Toll-like receptor 2 (Homo sapiens) (O60603 whole entry): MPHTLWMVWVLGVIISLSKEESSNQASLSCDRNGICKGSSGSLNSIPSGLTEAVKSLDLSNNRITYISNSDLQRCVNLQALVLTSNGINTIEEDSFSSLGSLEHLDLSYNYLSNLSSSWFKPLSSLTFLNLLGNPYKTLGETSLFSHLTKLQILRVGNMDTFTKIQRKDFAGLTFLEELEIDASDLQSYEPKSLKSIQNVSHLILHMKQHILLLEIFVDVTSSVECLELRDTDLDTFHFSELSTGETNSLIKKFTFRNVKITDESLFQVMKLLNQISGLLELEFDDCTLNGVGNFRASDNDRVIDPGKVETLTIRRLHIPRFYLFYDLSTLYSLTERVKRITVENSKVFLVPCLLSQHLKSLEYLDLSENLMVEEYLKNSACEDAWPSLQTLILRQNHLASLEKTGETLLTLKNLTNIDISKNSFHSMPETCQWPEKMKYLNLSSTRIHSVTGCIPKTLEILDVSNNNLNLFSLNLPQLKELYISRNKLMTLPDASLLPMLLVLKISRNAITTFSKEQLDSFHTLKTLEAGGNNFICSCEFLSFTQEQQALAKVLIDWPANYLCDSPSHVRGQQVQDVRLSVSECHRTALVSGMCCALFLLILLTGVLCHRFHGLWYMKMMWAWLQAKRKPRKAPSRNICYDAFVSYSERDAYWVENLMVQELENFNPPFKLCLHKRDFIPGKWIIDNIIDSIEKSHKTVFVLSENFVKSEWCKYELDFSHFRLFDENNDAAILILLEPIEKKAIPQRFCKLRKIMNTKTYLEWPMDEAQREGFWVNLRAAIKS
Procedure, shortened: (§1)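 HEK-Blue hTLR2 cells in DMEM with 10% serum and antibiotics, plated at 4 × 10⁴ cells per well for 24 h. Medium then replaced with compound plus agonist for 24 h at 37 °C. Agonists (final): Pam₃CSK₄ 10 ng/ml (TLR1/2), Pam₂CSK₄ 10 ng/ml (TLR2/6), Poly I:C 10 µg/ml (TLR3). Supernatant mixed 1:1 with Quanti-Blue; SEAP read at OD 620 nm after 15–30 min.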

[2] = biological target: Toll-like receptor 2 (Homo sapiens) (UniProt O60603); experiment: Antagonist activity at human TLR2 expressed in HEK-blue cells assessed as inhibition of Pam3CSK4-induced NF-kappaB activation-mediated SEAP production at 25 uM after 24 hrs by Quanti-blue-based assay; assay type: cell-based; procedure, shortened: as §1
TLR2/TLR6 (Homo sapiens) [3] = biological target: T1, TLR2/TLR6 (Homo sapiens) (UniProt O60603+Q9Y2C9); experiment: Antagonist activity at human TLR2/6 expressed in HEK-blue cells assessed as inhibition of Pam2CSK4-induced IL-8 mRNA expression at 100 uM preincubated for 1 hr followed by Pam2CSK4 induction measured after 1 hr by qRT-PCR method relative to control; assay type: cell-based
[4] = biological target: T2, Toll-like receptor 1/2 (Homo sapiens) (UniProt O60603+Q15399); experiment: Antagonist activity at human TLR1/2 expressed in HEK-blue cells assessed as inhibition of Pam3CSK4-induced IL-8 mRNA expression at 100 uM preincubated for 1 hr followed by Pam3CSK4 induction measured after 1 hr by qRT-PCR method relative to control; assay type: cell-based
[5] = Cytotoxicity against HEK-Blue cells up to 100 uM after 24 hrs by MTT assay; assay type: cell-based; settings: human
Procedure, shortened: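 HEK-TLR2 cells in DMEM with 10% FBS, plated at 4 × 10⁴ cells per well for 24 h. Compound plus Pam₃CSK₄ (final 10 ng/ml) added, then incubated 24 h. MTT (5 mg/ml in PBS) added for 3 h at 37 °C. Formazan dissolved in DMSO; absorbance read at 490 nm.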

TLR2/TLR6 (Homo sapiens) [6] = biological target: T1, TLR2/TLR6 (Homo sapiens); experiment: Antagonist activity at human TLR2/6 expressed in HEK-blue cells assessed as inhibition of Pam2CSK4-induced NF-kappaB activation-mediated SEAP production at 25 uM after 24 hrs by Quanti-blue-based assay; assay type: cell-based; procedure, shortened: as §1
[7] = biological target: Toll-like receptor 2 (Homo sapiens) (UniProt O60603); experiment: Antagonist activity at human TLR2 expressed in HEK-Blue cells assessed as inhibition of Pam3CSK4-induced TLR2 upregulation at 10 uM by Western blot analysis; assay type: cell-based
Procedure, shortened: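 HEK-Blue hTLR2 cells treated with compound and Pam₃CSK₄ at 400 ng/ml. Lysed in RIPA buffer with 1% PMSF; proteins run on SDS-PAGE and transferred to PVDF. Membranes blocked with 5% milk in TBST. Probed overnight at 4 °C with anti-TLR2 (1:250) and anti-GAPDH (1:2000), then HRP secondary (1:2500) 1 h at RT. Detected by ECL.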

[8] = biological target: Toll-like receptor 2 (Homo sapiens) (UniProt O60603); experiment: Antagonist activity at TLR2 in human PBMC assessed as inhibition of Pam3CSK4-induced TNFalpha signalling after 24 hrs by ELISA; assay type: cell-based
Procedure, shortened: (§2)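 Human PBMC seeded at 2.5 × 10⁵ cells per well in RPMI 1640 with 10% FBS and 1% penicillin/streptomycin. Cells treated with compound plus Pam₃CSK₄ 10 ng/ml for 24 h at 37 °C, 5% CO₂. Supernatants stored frozen at −80 °C. TNF-α measured by sandwich ELISA against recombinant human standards, each sample in triplicate.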

[9] = biological target: T2, Toll-like receptor 1/2 (Homo sapiens); experiment: Antagonist activity at human TLR1/2 expressed in HEK-blue cells assessed as inhibition of Pam3CSK4-induced NF-kappaB activation-mediated SEAP production at 25 uM after 24 hrs by Quanti-blue-based assay; assay type: cell-based; procedure, shortened: as §1
TLR2/TLR6 (Mus musculus) = TLR2/TLR6 (Mus musculus) (UniProt Q9QUN7+Q9EPW9); experiment: Antagonist activity at TLR2/TLR6 in mouse Raw 264.7 cells assessed as decrease in Pam2CSK4-induced iNOS levels at 40 uM after 24 hrs relative to positive control; assay type: cell-based
Procedure, shortened: (§3)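 Raw 264.7 cells in RPMI 1640 with 10% serum and antibiotics, plated at 8 × 10⁴ cells per well for 24 h. Compound and TLR agonist (Pam₃CSK₄ for TLR1/2, Pam₂CSK₄ for TLR2/6) added, then incubated 24 h. Nitric oxide in supernatant detected with DAN (0.05 mg/ml in 0.62 M HCl), 15 min in the dark.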

[10] = biological target: Toll-like receptor 2 (Mus musculus) (UniProt Q9QUN7); experiment: Antagonist activity at TLR2 in mouse Raw 264.7 cells assessed as decrease in Pam3CSK4-induced iNOS levels at 40 uM after 24 hrs relative to positive control; assay type: cell-based; procedure, shortened: as §3
Sequence of Toll-like receptor 2 (Mus musculus) (Q9QUN7 whole entry): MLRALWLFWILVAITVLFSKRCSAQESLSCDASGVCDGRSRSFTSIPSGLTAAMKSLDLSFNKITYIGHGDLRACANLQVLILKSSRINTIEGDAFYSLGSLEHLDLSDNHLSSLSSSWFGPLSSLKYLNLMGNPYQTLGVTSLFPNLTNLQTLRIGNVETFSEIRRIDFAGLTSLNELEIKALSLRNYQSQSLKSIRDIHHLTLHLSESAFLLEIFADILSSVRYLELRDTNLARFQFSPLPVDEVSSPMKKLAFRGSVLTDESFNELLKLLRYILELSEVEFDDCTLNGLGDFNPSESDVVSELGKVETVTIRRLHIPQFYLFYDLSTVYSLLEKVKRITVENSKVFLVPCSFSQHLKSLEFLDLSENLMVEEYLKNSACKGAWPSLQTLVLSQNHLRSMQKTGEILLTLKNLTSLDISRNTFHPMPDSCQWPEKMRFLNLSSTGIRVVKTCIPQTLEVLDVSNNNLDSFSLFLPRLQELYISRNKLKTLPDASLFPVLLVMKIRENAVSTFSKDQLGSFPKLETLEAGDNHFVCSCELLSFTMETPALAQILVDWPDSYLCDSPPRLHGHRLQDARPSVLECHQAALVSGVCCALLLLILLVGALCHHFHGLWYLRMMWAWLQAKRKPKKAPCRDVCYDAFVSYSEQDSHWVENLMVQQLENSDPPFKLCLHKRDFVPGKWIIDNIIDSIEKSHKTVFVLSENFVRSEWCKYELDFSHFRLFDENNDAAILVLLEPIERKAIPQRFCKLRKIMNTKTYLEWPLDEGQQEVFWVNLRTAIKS

[11] = biological target: Toll-like receptor 2 (Homo sapiens) (UniProt O60603); experiment: Antagonist activity at TLR2 in human PBMC assessed as inhibition of Pam3CSK4-induced TNFalpha signalling at 10 uM after 24 hrs by ELISA relative to control; assay type: cell-based; procedure, shortened: as §2
[12] = biological target: Toll-like receptor 3 (Homo sapiens) (UniProt O15455); experiment: Antagonist activity at human TLR3 expressed in HEK-Blue assessed as inhibition of poly 1:C-induced NF-kappaB activation-mediated SEAP production at 25 uM after 24 hrs by Quanti-blue-based assay; procedure, shortened: as §1
Sequence of Toll-like receptor 3 (Homo sapiens) (O15455 whole entry): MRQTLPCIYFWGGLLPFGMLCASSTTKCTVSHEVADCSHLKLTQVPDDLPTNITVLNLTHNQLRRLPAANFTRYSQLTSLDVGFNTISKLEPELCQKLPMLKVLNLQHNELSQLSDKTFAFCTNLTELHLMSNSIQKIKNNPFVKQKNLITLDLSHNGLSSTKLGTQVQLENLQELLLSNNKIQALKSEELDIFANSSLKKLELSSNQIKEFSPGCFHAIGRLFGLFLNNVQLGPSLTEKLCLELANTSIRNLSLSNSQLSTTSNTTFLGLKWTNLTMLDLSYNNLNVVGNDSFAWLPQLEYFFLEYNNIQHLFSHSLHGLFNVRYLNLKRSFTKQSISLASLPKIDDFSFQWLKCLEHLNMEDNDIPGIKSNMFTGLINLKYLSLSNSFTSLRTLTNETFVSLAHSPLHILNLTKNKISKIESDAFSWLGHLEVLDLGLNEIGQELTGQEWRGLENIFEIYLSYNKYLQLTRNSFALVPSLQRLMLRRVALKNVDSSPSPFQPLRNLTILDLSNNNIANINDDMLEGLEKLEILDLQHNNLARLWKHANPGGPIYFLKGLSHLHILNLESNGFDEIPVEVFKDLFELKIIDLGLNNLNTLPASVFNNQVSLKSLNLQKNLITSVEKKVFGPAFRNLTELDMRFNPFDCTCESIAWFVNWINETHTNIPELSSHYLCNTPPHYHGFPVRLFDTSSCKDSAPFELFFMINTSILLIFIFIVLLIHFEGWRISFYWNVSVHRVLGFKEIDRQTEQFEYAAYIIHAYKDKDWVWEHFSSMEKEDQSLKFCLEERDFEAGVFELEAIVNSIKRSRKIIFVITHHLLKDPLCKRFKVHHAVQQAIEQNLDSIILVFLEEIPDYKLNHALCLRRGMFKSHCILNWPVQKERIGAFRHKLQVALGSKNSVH

Row | Compound | inhibition [1] [%] | inhibition [2] [%] | other results
1 | COc1ccc(/N=C/c2cccc3ccccc23)cc1 | 1.97 | 5.21 | –
2 | C(=C\c1ccccc1)/C=N/c1ccc(-c2ccccc2)cc1 | 3.1 | 5.63 | –
3 | Cc1c(/N=C/C=C/c2ccccc2)cccc1C(=O)O | 14.4 | 1.74 | –
4 | CCOc1cccc(/C=N/c2ccccc2C(=O)c2ccccc2)c1O | 49 | 3.59 | –
5 | Cc1c(/N=C\c2c[nH]c3ccccc23)cccc1C(=O)O | 2.58 | 2.39 | –
6 | COc1ccc(/N=C\c2c[nH]c3ccccc23)cc1 | 0 | 2.11 | –
7 | CCOc1cccc(/C=N/c2ccccc2C(=O)c2ccc(Cl)cc2)c1O | 70.7 | 35.5 | –
8 | O=C(O)c1cccc(/N=C/c2cccc(O)c2O)c1 | 9.05 | 5 | –
9 | CCOc1cccc(/C=N/c2cccc(C)c2C(=O)O)c1O | 27.8 | 2.39 | –
10 | Oc1ccc(/N=C/c2cccc3ccccc23)cc1 | 98.8 | 44 | –
11 | Cc1c(/N=C/c2c(O)ccc3ccccc23)cccc1C(=O)O | 0 | 0 | –
12 | COc1cccc(/C=N/c2cccc(C(=O)O)c2)c1O | 23.7 | 0 | –
13 | COc1ccc(/N=C/c2cccc(OC)c2OC)cc1 | 0 | 0 | –
14 | C(=N/c1ccc(-c2ccccc2)cc1)/c1c[nH]c2ccccc12 | 3.8 | 2.35 | –
15 | O=C(O)c1ccc(C(F)(F)F)cc1/N=C\c1c[nH]c2ccccc12 | 5.77 | 0.33 | –
16 | COc1cccc(/C=N/c2ccc(O)cc2)c1 | 56.4 | 0.74 | –
17 | CCOc1cccc(/C=N/c2ccc(O)cc2)c1O | 75.7 | 5.77 | –
18 | FC(F)(F)c1ccc(/C=N/c2ccc(-c3ccccc3)cc2)cc1 | 0.75 | 5.07 | –
19 | CCOc1cccc(/C=N/c2cccc(C(=O)O)c2C)c1O | 38 | 5.43 | –
20 | O=C(c1ccc(Cl)cc1)c1ccccc1/N=C/c1c(O)ccc2ccccc12 | 22.9 | 3.09 | –
21 | O=C(O)c1cccc(/N=C/c2c(O)ccc3ccccc23)c1 | 0 | 0 | –
22 | COc1cccc(/C=N/c2cccc(C(=O)O)c2C)c1O | 51.8 | 14.9 | inhibition (TLR2/TLR6 (Homo sapiens) [3]): > 50%; inhibition [4]: > 50%
23 | Oc1ccc2ccccc2c1/C=N/c1ccc(-c2ccccc2)cc1 | 1.41 | 5.35 | –
24 | CCOc1cccc(/C=N/c2ccc(-c3ccccc3)cc2)c1O | 64.1 | 24.2 | –
25 | Cc1cccc(/N=C/c2cccc(O)c2O)c1C(=O)O | 21.2 | 15 | –

Row | Compound | inhibition [1] [%] | inhibition [2] [%] | other results
26 | COc1cc(/C=N/c2cc(N)cc(C(=O)O)c2)ccc1O | 0 | 0 | –
27 | CCOc1cccc(/C=N/c2ccc(OC)cc2)c1O | 35.2 | 8.33 | –
28 | Cc1c(/N=C/c2ccc(C(F)(F)F)cc2)cccc1C(=O)O | 0 | 0 | –
29 | COc1cccc(/C=N/c2ccc(-c3ccccc3)cc2)c1O | 75.3 | 23.3 | –
30 | COc1cc(/C=N/c2ccc(O)cc2)ccc1O | 62.7 | 7.51 | –
31 | CCOc1cccc(/C=N/c2cccc(C(=O)O)c2)c1O | 19.4 | 6.93 | –
32 | COc1cc(/C=N/c2ccc(-c3ccccc3)cc2)ccc1O | 0 | 2.39 | –
33 | Oc1ccc(/N=C/C=C/c2ccccc2)cc1 | 95.8 | 27.5 | –
34 | COc1ccc(/N=C/c2ccc(O)c(OC)c2)cc1 | 0 | 0 | –
35 | COc1cccc(/C=N/c2ccc(O)cc2)c1O | 91.1 | 14.9 | –
36 | COc1cccc(/C=N/c2ccc(-c3ccccc3)cc2)c1 | 0 | 0 | –
37 | COc1cccc(CNc2ccccc2C(=O)c2ccc(Cl)cc2)c1O | 19.2 | 0 | –
38 | O=C(O)c1ccc(C(F)(F)F)cc1/N=C/c1c(O)ccc2ccccc12 | 0 | 2.53 | –
39 | COc1cccc(/C=N/c2ccccc2C(=O)c2ccc(Cl)cc2)c1O | 95.1 | 66.8 | Activity [5]: Non-Toxic; inhibition (TLR2/TLR6 (Homo sapiens) [6]): Active; inhibition [7]: 50%; inhibition [8]: Dose-dependent effect; inhibition [9]: Active; inhibition (TLR2/TLR6 (Mus musculus)): > 70%; inhibition [10]: > 70%; inhibition [11]: 90%; inhibition [12]: inactive
40 | COc1ccc(/N=C/C=C/c2ccccc2)cc1 | 15.1 | 3.99 | –
41 | COc1ccc(/N=C/c2c(O)ccc3ccccc23)cc1 | 0 | 3.66 | –
42 | Cc1cccc(/N=C/c2c(O)ccc3ccccc23)c1C(=O)O | 0 | 0 | –
43 | C(=N\c1ccc(-c2ccccc2)cc1)/c1cccc2ccccc12 | 0 | 0 | –
44 | COc1ccc(/N=C/c2cccc(O)c2O)cc1 | 44.9 | 17 | –
45 | COc1cccc(/N=C/c2ccc(C(F)(F)F)cc2)c1 | 0.28 | 7.27 | –
46 | COc1cccc(/C=N/c2ccccc2C(=O)c2ccccc2)c1O | 30 | 1.86 | –
47 | COc1ccc(/N=C/c2cccc(OC)c2O)cc1 | 45.6 | 3.77 | –
48 | COc1cccc(/C=N/c2cccc(C(=O)O)c2C)c1 | 1.61 | 0.99 | –
49 | O=C(c1ccccc1)c1ccccc1/N=C/c1c(O)ccc2ccccc12 | 0 | 2.72 | –
50 | Oc1ccc(/N=C/c2c(O)ccc3ccccc23)cc1 | 0 | 0 | –
